Laboratory results published in ChEMBL document CHEMBL3739271, “Synthesis and evaluation of a series of resveratrol analogues as potent anti-cancer agents that target tubulin” (2015).

Tests used:
Type in all cases: functional
[1] = system: SK-MEL-28; assay: Cytotoxicity against human SK-MEL-28 cells by SRB assay
In short: (§1)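 NCI 60 human tumor cell line panel, sulforhodamine B (SRB) protein-stain read-out. Compounds were first screened at a single dose of 10^-5 M, and selected compounds were then tested in a five-dose format. GI50 is the drug concentration giving a 50% reduction in net protein increase relative to control cells.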

[2] = system: CCRF-CEM; assay: Cytotoxicity against human CCRF-CEM cells by SRB assay; in short: as §1
[3] = system: A549; assay: Cytotoxicity against human A549 cells by SRB assay; in short: as §1
[4] = system: NCI/ADR-RES; assay: Cytotoxicity against human NCI/ADR-RES cells by SRB assay; in short: as §1
[5] = Cytotoxicity against human SNB19 cells by SRB assay; conditions: SNB-19; in short: as §1
[6] = Cytotoxicity against human SF268 cells by SRB assay; conditions: SF-268; in short: as §1
[7] = Cytotoxicity against human HCT15 cells by SRB assay; conditions: HCT-15; in short: as §1
[8] = Cytotoxicity against human SF295 cells by SRB assay; conditions: SF-295; in short: as §1
[9] = Cytotoxicity against human IGROV1 cells by SRB assay; conditions: IGROV-1
In short: (§2)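 NCI 60-cell-line panel using sulforhodamine B protein stain. Initial single-dose screen at 10^-5 M, then five-dose testing. GI50 is the drug concentration giving a 50% reduction in net protein increase relative to control cells.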

[10] = Cytotoxicity against human HCC2998 cells by SRB assay; conditions: HCC 2998; in short: as §1
[11] = system: SK-MEL-5; assay: Cytotoxicity against human SK-MEL-5 cells by SRB assay; in short: as §1
[12] = system: MDA-MB-468; assay: Cytotoxicity against human MDA-MB-468 cells by SRB assay; in short: as §1
[13] = system: 786-0; assay: Cytotoxicity against human 786-0 cells by SRB assay; in short: as §1
[14] = system: U-251; assay: Cytotoxicity against human U251 cells by SRB assay; in short: as §1
[15] = system: MDA-MB-231; assay: Cytotoxicity against human MDA-MB-231 cells by SRB assay; in short: as §1
[16] = Cytotoxicity against human UO31 cells by SRB assay; conditions: UO-31; in short: as §1
[17] = system: HT-29; assay: Cytotoxicity against human HT-29 cells by SRB assay; in short: as §1
[18] = system: A498; assay: Cytotoxicity against human A498 cells by SRB assay; in short: as §1
[19] = Cytotoxicity against human HCT116 cells by SRB assay; conditions: HCT-116; in short: as §1
[20] = Cytotoxicity against human RPMI8226 cells by SRB assay; conditions: RPMI-8226; in short: as §1
[21] = Cytotoxicity against human UACC62 cells by SRB assay; conditions: UACC-62; in short: as §1
[22] = Cytotoxicity against human SNB75 cells by SRB assay; conditions: SNB-75; in short: as §1
[23] = Cytotoxicity against human SKOV3 cells by SRB assay; conditions: SK-OV-3; in short: as §1
[24] = system: SR; assay: Cytotoxicity against human SR cells by SRB assay; in short: as §1
[25] = Cytotoxicity against human OVCAR4 cells by SRB assay; conditions: OVCAR-4; in short: as §1
[26] = system: K562; assay: Cytotoxicity against human K562 cells by SRB assay; in short: as §1
[27] = system: ACHN; assay: Cytotoxicity against human ACHN cells by SRB assay; in short: as §1
[28] = system: CAKI-1; assay: Cytotoxicity against human CAKI-1 cells by SRB assay; in short: as §1
[29] = system: MCF7; assay: Cytotoxicity against human MCF7 cells by SRB assay; in short: as §1
[30] = Cytotoxicity against human Hs578T cells by SRB assay; conditions: Hs-578T; in short: as §1
[31] = Cytotoxicity against human MOLT4 cells by SRB assay; conditions: MOLT-4; in short: as §1
[32] = Cytotoxicity against human OVCAR3 cells by SRB assay; conditions: OVCAR-3; in short: as §1
[33] = Cytotoxicity against human SW620 cells by SRB assay; conditions: SW-620; in short: as §1
[34] = system: KM12; assay: Cytotoxicity against human KM12 cells by SRB assay; in short: as §1
[35] = system: M14; assay: Cytotoxicity against human M14 cells by SRB assay; in short: as §1
[36] = system: MDA-MB-435; assay: Cytotoxicity against human MDA-MB-435 cells by SRB assay; in short: as §1
[37] = Cytotoxicity against human SF539 cells by SRB assay; conditions: SF-539; in short: as §1
[38] = system: NCI-H522; assay: Cytotoxicity against human NCI-H522 cells by SRB assay; in short: as §1
[39] = Cytotoxicity against human HL-60(TB) cells by SRB assay; in short: as §2
[40] = Cytotoxicity against human HOP62 cells by SRB assay; conditions: HOP-62; in short: as §1
[41] = Cytotoxicity against human COLO205 cells by SRB assay; conditions: COLO 205; in short: as §1
[42] = system: SK-MEL-2; assay: Cytotoxicity against human SK-MEL-2 cells by SRB assay; in short: as §1

With `COc1ccc(/C=C/c2cc(OC)cc(OC)c2/C=C(\C#N)c2ccc(OC)cc2)cc1` the GI50 [1] was 0.75 µM, the GI50 [2] was 0.75 µM and the GI50 [3] was 0.91 µM. For the same molecule, the GI50 [4] was 0.65 µM, the GI50 [5] was > 100 µM and the GI50 [6] was 4.71 µM. It also gave a GI50 [7] of 0.65 µM, a GI50 [8] of 0.36 µM and a GI50 [9] of 2.35 µM. It also gave a GI50 [10] of 2.49 µM, a GI50 [11] of 2.28 µM and a GI50 [12] of 1.72 µM. For the same molecule, the GI50 [13] was 1.72 µM, the GI50 [14] was 0.64 µM and the GI50 [15] was 2.78 µM. The GI50 [16] was 0.81 µM, the GI50 [17] was 0.69 µM and the GI50 [18] was 0.38 µM. The GI50 [19] was 0.49 µM, the GI50 [20] was 1.16 µM and the GI50 [21] was 0.7 µM. The GI50 [22] was 0.47 µM, the GI50 [23] was 1.35 µM and the GI50 [24] was 0.91 µM. For the same molecule, the GI50 [25] was 0.5 µM, the GI50 [26] was 0.43 µM and the GI50 [27] was 0.83 µM. The GI50 [28] was 0.5 µM, the GI50 [29] was 0.39 µM and the GI50 [30] was 0.68 µM. For the same molecule, the GI50 [31] was 4.38 µM, the GI50 [32] was 0.63 µM and the GI50 [33] was 0.5 µM. The GI50 [34] was 0.78 µM, the GI50 [35] was 1.38 µM and the GI50 [36] was 0.24 µM. The GI50 [37] was 0.27 µM, the GI50 [38] was 0.24 µM and the GI50 [39] was 1.66 µM. It also gave a GI50 [40] of 0.97 µM and a GI50 [41] of 1.24 µM.

In the case of `COc1ccc(/C=C/c2cc(OC)cc(OC)c2/C=C(\C#N)c2ccccc2OC)cc1`, the GI50 [1] is reported as 4.22 µM, the GI50 [2] is reported as 2.24 µM and the GI50 [3] is reported as 3.56 µM. The GI50 [4] was 0.71 µM, the GI50 [5] was 8.77 µM and the GI50 [6] was 4.18 µM. For the same molecule, the GI50 [7] was 0.76 µM, the GI50 [8] was 2.51 µM and the GI50 [9] was 5.28 µM. It also gave a GI50 [10] of 5.47 µM, a GI50 [11] of 2.44 µM and a GI50 [12] of 1.7 µM. It also gave a GI50 [13] of 3.25 µM, a GI50 [14] of 2.77 µM and a GI50 [15] of 2.83 µM. The GI50 [42] was 2.13 µM, the GI50 [16] was 3.44 µM and the GI50 [17] was 0.48 µM. It also gave a GI50 [18] of 1.37 µM, a GI50 [19] of 1.29 µM and a GI50 [20] of 2.85 µM. The GI50 [22] was 2.28 µM, the GI50 [23] was 4.73 µM and the GI50 [24] was 0.28 µM. For the same molecule, the GI50 [25] was 3.59 µM, the GI50 [26] was 0.43 µM and the GI50 [27] was 4.25 µM. For the same molecule, the GI50 [28] was 2.2 µM, the GI50 [29] was 0.72 µM and the GI50 [30] was 1.34 µM. The GI50 [31] was 3.3 µM, the GI50 [32] was 1.38 µM and the GI50 [33] was 0.71 µM. The GI50 [34] was 0.64 µM, the GI50 [35] was 1.14 µM and the GI50 [36] was 0.28 µM. The GI50 [37] was 1.55 µM, the GI50 [38] was 0.25 µM and the GI50 [39] was 0.58 µM. It also gave a GI50 [40] of 2.79 µM and a GI50 [41] of 2.28 µM.
